Reference: ChEMBL document CHEMBL4130501 (Eur J Med Chem, 2017)
Active and inactive are the calls of the source. The calls are words filed in the database; no cut-off is given here.

Key:
Cholinesterase [1] = target: T1, Cholinesterase (Homo sapiens, UniProt P06276); experiment: Inhibition of BuChE (unknown origin) at 500 nM pre-incubated for 20 mins before S-Butyrylthiocholine iodide substrate addition by Ellman reagent based spectrophotometry
Method in brief: (§1)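 Cholinesterase inhibition was tested with the compound at 500 nM and reported as percent inhibition, mean ± SEM.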

[2] = Inhibition of AChE (unknown origin) at 500 nM pre-incubated for 20 mins before acetylthiocholine iodide substrate addition by Ellman reagent based spectrophotometry; conditions: Homo sapiens; method in brief: as §1
Cholinesterase [3] = target: T1, Cholinesterase; experiment: Inhibition of BuChE (unknown origin) pre-incubated for 20 mins before S-Butyrylthiocholine iodide substrate addition by Ellman reagent based spectrophotometry
[4] = target: Amyloid-beta precursor protein (Homo sapiens) (UniProt P05067); experiment: Inhibition of self-induced amyloid beta (1 to 42) (unknown origin) aggregation at 10 uM after 24 hrs by thioflavin T-based fluorometric assay relative to control
Sequence of Amyloid-beta precursor protein (Homo sapiens) (P05067 whole entry): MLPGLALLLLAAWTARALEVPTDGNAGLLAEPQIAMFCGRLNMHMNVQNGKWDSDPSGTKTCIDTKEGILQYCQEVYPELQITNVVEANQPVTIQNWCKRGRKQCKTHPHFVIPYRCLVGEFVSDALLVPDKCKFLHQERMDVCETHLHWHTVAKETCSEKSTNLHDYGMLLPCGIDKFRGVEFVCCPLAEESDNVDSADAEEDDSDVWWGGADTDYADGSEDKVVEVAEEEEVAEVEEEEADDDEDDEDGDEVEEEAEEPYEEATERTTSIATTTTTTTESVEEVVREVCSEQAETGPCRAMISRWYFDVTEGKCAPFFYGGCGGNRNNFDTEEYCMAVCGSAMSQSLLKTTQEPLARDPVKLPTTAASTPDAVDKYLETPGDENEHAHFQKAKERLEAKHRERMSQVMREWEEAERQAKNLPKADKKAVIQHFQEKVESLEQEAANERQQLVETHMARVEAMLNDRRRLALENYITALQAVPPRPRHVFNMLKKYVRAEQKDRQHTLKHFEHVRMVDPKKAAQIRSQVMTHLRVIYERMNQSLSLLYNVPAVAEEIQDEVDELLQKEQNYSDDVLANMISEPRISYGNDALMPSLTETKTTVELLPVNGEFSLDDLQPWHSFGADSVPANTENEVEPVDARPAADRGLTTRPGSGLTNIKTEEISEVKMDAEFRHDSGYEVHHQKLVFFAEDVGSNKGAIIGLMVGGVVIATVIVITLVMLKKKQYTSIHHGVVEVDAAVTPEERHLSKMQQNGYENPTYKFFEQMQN
Method in brief: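 Self-mediated Aβ1-42 aggregation was followed by thioflavin-T fluorescence with 10 µM inhibitor present. Percent inhibition was reported as mean ± SEM.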

[5] = Antioxidant activity assessed as DPPH radical scavenging activity incubated for 60 mins under dark condition by spectrophotometry; type: functional
Method in brief: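 DPPH radical scavenging was measured, and the IC50 was taken as the compound concentration giving 50% scavenging.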

[6] = Permeability at 100 ug/ml incubated for 10 hrs by PAMPA method; type: ADME; conditions: read-out: Peff
Method in brief: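 Passive BBB permeation was measured by PAMPA-BBB through an artificial lipid membrane, with Pe given in 10^-6 cm s^-1. Classification: Pe > 4.7 is CNS+, 4.7 to 1.8 is uncertain, and Pe < 1.8 is CNS−.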

[7] = Metal chelating activity against Cupric ions assessed as induction of isosbestic shift of maximum absorption upon addition of CuCl2 at 10 uM incubated for 30 mins UV-Vis spectrophotometry
HT-22 [8] = experiment: Cytotoxicity in mouse HT22 cells assessed as reduction in cell viability at 30 to 100 uM incubated for 24 hrs by MTT assay; type: cell-based; conditions: ht-22, 24 h
Method in brief: (§2)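 Mouse HT22 cells were exposed to compounds at 30, 50 and 100 µM for 24 h. Viability was read by colorimetric MTT assay and compared with untreated control cells (n = 3).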

HT-22 [9] = experiment: Neuroprotective activity against glutamate-induced cytotoxicity in mouse HT22 cells assessed as increase cell viability at 30 uM pre-incubated for 30 mins before glutamate stimulation for 24 hrs by MTT assay; type: functional, cell-based
Method in brief: (§3)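 HT22 cells were pretreated for 30 min with compounds at 3, 10 or 30 µM, then exposed to […] glutamate for 24 h. Viability was read by MTT (n = 3) and compared against the glutamate-only group and the control.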

HT-22 [10] = experiment: Neuroprotective activity against glutamate-induced cytotoxicity in mouse HT22 cells assessed as increase cell viability at 3 to 30 uM pre-incubated for 30 mins before glutamate stimulation for 24 hrs by MTT assay; type: functional, cell-based; method in brief: as §3
HT-22 [11] = experiment: Cytotoxicity in mouse HT22 cells assessed as reduction in cell viability at 100 uM incubated for 24 hrs by MTT assay; type: cell-based; conditions: ht-22, 24 h; method in brief: as §2
HT-22 [12] = experiment: Neuroprotective activity against glutamate-induced cytotoxicity in mouse HT22 cells assessed as increase cell viability at 10 uM pre-incubated for 30 mins before glutamate stimulation for 24 hrs by MTT assay; type: functional, cell-based; method in brief: as §3
HT-22 [13] = experiment: Cytotoxicity in mouse HT22 cells assessed as reduction in cell viability at 30 uM incubated for 24 hrs by MTT assay; type: cell-based; conditions: ht-22, 24 h; method in brief: as §2

T1 sequence (P06276 whole entry): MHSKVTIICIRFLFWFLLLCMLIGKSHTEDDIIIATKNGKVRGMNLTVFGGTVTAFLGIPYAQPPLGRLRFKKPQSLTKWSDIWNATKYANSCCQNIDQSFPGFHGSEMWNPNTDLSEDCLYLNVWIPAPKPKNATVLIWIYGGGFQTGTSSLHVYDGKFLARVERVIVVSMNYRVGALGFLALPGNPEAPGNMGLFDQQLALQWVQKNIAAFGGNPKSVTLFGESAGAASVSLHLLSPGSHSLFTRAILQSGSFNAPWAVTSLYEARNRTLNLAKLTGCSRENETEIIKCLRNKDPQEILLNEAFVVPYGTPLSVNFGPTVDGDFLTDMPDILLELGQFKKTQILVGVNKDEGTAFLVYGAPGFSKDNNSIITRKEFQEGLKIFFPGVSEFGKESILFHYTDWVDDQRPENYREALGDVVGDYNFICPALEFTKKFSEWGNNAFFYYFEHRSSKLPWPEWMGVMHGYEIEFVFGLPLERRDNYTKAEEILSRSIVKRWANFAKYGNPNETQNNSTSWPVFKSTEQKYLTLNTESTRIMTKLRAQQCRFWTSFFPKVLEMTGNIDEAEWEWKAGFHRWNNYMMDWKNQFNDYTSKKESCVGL

Structure (SMILES)	inhibition (Cholinesterase [1])	inhibition [2]	IC50 (Cholinesterase [3])	inhibition [4]	IC50 [5]	Papp at 10 h, 100 ug/ml [6]	Activity [7]	Activity (HT-22 [8])	Activity (HT-22 [9])	Activity (HT-22 [10])	Activity (HT-22 [11])	Activity (HT-22 [12])	Activity (HT-22 [13])
CCN(C)C(=O)Oc1cccc(CNC(=O)CCCCC2CCSS2)c1 (stereo unspecified)	77.3%	3.66%	0.378 µM	51.8%	4.3 µM	27.8 ×10⁻⁶ cm/s	Active	Non-Toxic	inactive				
CCN(C)C(=O)Oc1cccc(NC(=O)c2cc(=O)c3ccccc3o2)c1	53.8%	9.03%	0.507 µM	63.8%	> 100 µM			Toxic		inactive			
CCN(C)C(=O)Oc1cccc(NC(=O)c2cc(O)c(O)c(O)c2)c1	7.98%	23.6%		47.3%	10.6 µM	3.08 ×10⁻⁶ cm/s	Active				Toxic	Active	
CCN(C)C(=O)Oc1cccc([C@H](C)N(C)C)c1 [RIVASTIGMINE]	30.1%	1.92%				16.3 ×10⁻⁶ cm/s							
CCN(C)C(=O)Oc1cccc(CCNC(=O)c2cc(=O)c3ccccc3o2)c1	49.1%	22.1%	0.511 µM	67.4%	> 100 µM			Toxic		inactive			
Cc1c(C)c2c(c(C)c1O)CCC(C)(C(=O)O)O2 (stereo unspecified) [TROLOX]					23.5 µM								
CCN(C)C(=O)Oc1cccc(CCNC(=O)CCCCC2CCSS2)c1 (stereo unspecified)	76.7%	-1.48%	0.34 µM	49.8%	4.88 µM	12.1 ×10⁻⁶ cm/s		Non-Toxic	inactive				
CCN(C)C(=O)Oc1cccc(NC(=O)CCCCC2CCSS2)c1 (stereo unspecified)	77.4%	0.51%	0.356 µM	46.3%	4.53 µM	10.3 ×10⁻⁶ cm/s	Active	Non-Toxic	inactive				
CCN(C)C(=O)Oc1cccc(CNC(=O)c2cc(O)c(O)c(O)c2)c1	2.39%	5.53%		51.8%	12.9 µM	4.86 ×10⁻⁶ cm/s	Active	Non-Toxic	Active				
CCN(C)C(=O)Oc1cccc(CNC(=O)c2cc(=O)c3ccccc3o2)c1	37.1%	12.7%	0.65 µM	55.2%	> 100 µM							Active	Toxic
CCN(C)C(=O)Oc1cccc(CCNC(=O)c2cc(O)c(O)c(O)c2)c1	58.8%	3.48%	0.452 µM	27.1%	11.7 µM	5.14 ×10⁻⁶ cm/s	Active			inactive	Toxic		
